Assay results collected from several papers.
Protocols differ between the studies behind these lines. In brackets after ≈: the same amount, converted by molar mass.
Organism: Enterococcus faecalis
Observed: microbial growth

SMILES | method | strain | notes | MIC [µg/mL]
CN[C@@H]1[C@H](O)[C@H](NC)[C@H]2O[C@@]3(O)C(=O)C[C@@H](C)O[C@H]3O[C@@H]2[C@H]1O | broth dilution | ATCC33186 |  | 50 (≈ 150 µM)
CCCCCCCCCCCCCCCC(=O)NS(=O)(=O)OC1CCNCC1 | broth dilution | ATCC33186 |  | 12.5 (≈ 29.9 µM)
C=C(NC(=O)C(=C)NC(=O)c1csc(C2=N[C@@H]3c4csc(n4)[C@H]4NC(=O)c5csc(n5)[C@H]([C@](C)(O)[C@@H](C)O)NC(=O)[C@H]5CSC(=N5)/C(=C/C)NC(=O)[C@H]([C@@H](C)O)NC(=O)c5csc(n5)[C@]3(CC2)NC(=O)[C@H](C)NC(=O)C(=C)NC(=O)[C@H](C)NC(=O)[C@H]([C@@H](C)CC)N[C@@H]2C=Cc3c([C@H](C)O)cc(nc3[C@H]2O)C(=O)O[C@@H]4C)n1)C(N)=O |  |  |  | 0.12 (≈ 0.0721 µM)
Cc1cc(Cl)ccc1-c1ccc(/C=C2\SC(=S)N(CC(=O)O)C2=O)o1 | broth dilution | VRE | drug-resistant strain | 1 to 8 (≈ 2.54 to 20.3 µM)
CCCCCCCCCCCCCCCC(=O)C(F)(F)P(=O)(O)O |  | ATCC33186 |  | 100 (≈ 270 µM)
COc1ccc2cc1Oc1cc(ccc1OC)CCC(N[C@@H]1CCCc3ccccc31)CCCC2 (stereo partly shown) | broth dilution | ATCC33186 |  | > 100
CCCCCCCCCCCC(=O)CP(=O)(O)O |  | ATCC33186 |  | 25 (≈ 89.8 µM)
CCCCCCCCCCCCCCCC(=O)NS(=O)(=O)OC | broth dilution | ATCC33186 |  | 50 (≈ 143 µM)
CCCCCCCCCCCC(=O)C(F)(F)P(=O)(O)O |  | ATCC33186 |  | 100 (≈ 318 µM)
CCCCCCCCCCCCCCCC(=O)NS(=O)(=O)Oc1cccc(Cl)c1 | broth dilution | ATCC33186 |  | 1.6 (≈ 3.59 µM)
